Paper PMC9080015 (RSC Advances, 2018)
Where two headings read alike, the source gives them in different places.

Columns and labels:
Type in all cases: biochemical
[1] = target: T1, recombinant human CYP1B1 (Homo sapiens, UniProt Q16678); test: EROD assay, recombinant human CYP1B1 inhibition; conditions: for IC50 ratio 1A1/1B1: selectivity for CYP1B1 over CYP1A1; for IC50 ratio 1A2/1B1: selectivity for CYP1B1 over CYP1A2
T1 sequence (Q16678 1-543): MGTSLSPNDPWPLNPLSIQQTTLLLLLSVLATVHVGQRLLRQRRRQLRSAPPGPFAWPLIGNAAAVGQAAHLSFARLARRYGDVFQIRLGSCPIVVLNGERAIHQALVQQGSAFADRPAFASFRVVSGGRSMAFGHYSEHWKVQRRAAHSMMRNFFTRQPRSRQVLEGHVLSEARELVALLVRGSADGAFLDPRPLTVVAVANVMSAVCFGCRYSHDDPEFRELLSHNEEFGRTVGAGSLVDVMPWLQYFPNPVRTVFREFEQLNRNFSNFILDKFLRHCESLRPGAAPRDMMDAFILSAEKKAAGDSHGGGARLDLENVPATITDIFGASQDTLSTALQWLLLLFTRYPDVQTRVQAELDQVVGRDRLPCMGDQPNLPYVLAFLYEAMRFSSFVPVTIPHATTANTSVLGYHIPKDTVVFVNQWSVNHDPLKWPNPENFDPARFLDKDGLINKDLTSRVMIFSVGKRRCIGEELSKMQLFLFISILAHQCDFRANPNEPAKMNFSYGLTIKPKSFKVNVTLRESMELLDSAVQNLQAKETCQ

[2] = target: T2, CYP1A1 (Homo sapiens, UniProt P04798); test: EROD assay, recombinant human CYP1A1 inhibition
T2 sequence (P04798 1-512): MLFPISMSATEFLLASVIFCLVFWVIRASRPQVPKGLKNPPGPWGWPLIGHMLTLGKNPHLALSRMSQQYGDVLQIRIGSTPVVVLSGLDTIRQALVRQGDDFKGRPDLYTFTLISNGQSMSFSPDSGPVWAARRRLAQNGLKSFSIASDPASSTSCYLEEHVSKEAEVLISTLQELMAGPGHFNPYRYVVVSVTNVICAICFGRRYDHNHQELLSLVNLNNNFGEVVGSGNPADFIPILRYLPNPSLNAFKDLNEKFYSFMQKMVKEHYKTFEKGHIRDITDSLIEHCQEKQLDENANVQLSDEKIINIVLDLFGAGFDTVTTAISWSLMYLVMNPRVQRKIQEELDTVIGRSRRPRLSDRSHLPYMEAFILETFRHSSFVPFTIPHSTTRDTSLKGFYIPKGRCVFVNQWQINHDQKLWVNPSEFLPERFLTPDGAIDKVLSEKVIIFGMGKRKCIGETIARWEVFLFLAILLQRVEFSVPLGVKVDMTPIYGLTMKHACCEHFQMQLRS
Outline: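 Supersomes with P450 reductase. Test compound is taken from 10 mM DMSO stock into Tris–HCl pH 7.4 (final DMSO <1% v/v), at several concentrations. Methanol stop. Resorufin fluorescence read at ex 544/em 590 nm. IC50 from nonlinear regression, log(inhibitor) vs normalized response, variable slope.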

[3] = target: T3, CYP1A2 (Homo sapiens, UniProt P05177); test: EROD assay, recombinant human CYP1A2 inhibition
T3 sequence (P05177 2-516 limits assumed): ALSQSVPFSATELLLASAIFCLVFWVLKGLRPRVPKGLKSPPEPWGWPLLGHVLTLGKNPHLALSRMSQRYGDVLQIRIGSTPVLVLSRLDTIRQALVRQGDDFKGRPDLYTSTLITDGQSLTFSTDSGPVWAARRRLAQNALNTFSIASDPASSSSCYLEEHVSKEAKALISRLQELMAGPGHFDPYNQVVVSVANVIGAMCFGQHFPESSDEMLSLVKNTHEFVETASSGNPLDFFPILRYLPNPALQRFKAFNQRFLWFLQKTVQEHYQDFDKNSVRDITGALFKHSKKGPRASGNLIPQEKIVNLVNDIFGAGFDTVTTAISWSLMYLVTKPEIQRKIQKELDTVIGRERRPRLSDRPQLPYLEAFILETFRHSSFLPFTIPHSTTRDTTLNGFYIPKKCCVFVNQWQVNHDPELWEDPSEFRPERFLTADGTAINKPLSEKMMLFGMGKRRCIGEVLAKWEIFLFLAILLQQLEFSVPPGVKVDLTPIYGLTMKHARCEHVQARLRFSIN

[4] = read-out: IC50 values (nM) 1B1, EROD assay, 20 fmol CYP1B1, 150 nM 7-ER, 37 °C, 35 min

Molecule | IC50 values (nM) 1B1 ([1]; EROD assay, 20 fmol CYP1B1, 150 nM 7-ER, 37 °C, 35 min) | IC50 [1, 4] [nM] | IC50 at 15 min ([2]; human, recombinant human CYP1A1 with P450 reductase (Supersomes), pH 7.4, probe 7-ethoxyresorufin (7-ER), 150 nM) [nM] | IC50 at 50 min ([3]; human, recombinant human CYP1A2 with P450 reductase (Supersomes), pH 7.4, probe 7-ethoxyresorufin (7-ER), 150 nM) [nM] | IC50 [1] [nM] | IC50 ratio 1A1/1B1 [1] | IC50 ratio 1A2/1B1 [1] | IC50 [2] [nM] | IC50 [3] [nM] | IC50 ([2]; read-out: IC50 values (nM) 1A1, EROD assay, 10 fmol CYP1A1, 150 nM 7-ER, 37 °C, 15 min) [nM] | IC50 ([3]; read-out: IC50 values (nM) 1A2, EROD assay, 60 fmol CYP1A2, 150 nM 7-ER, 37 °C, 50 min) [nM]
COc1cc(-c2ccccc2)nc2c1ccc1ccccc12 [Compound 4b, 4-Methoxy-2-phenylbenzo[h]quinoline] | no longer a CYP1 inhibitor | > 5000 | > 5000 | > 5000 |  |  |  |  |  |  | 
COc1cc(C2CC(=O)c3ccc4ccccc4c3N2)cc(OC)c1OC (stereo not drawn) [Compound 1b, 2-(3,4,5-Trimethoxyphenyl)-2,3-dihydrobenzo[h]quinolin-4(1H)-one] |  |  |  |  | 20.2 | 2.2 | >247.5 | 44.6 | > 5000 |  | 
O=C1CC(c2cccc(F)c2)Nc2c1ccc1ccccc21 (stereo not drawn) [Compound 1d, 2-(3-Fluorophenyl)-2,3-dihydrobenzo[h]quinolin-4(1H)-one] |  |  |  |  | 98.6 | 5.0 | 10.6 | 493 | 1050 |  | 
O=c1c(O)c(-c2ccc(F)cc2)[nH]c2c1ccc1ccccc12 [Compound 3d, 2-(4-Fluorophenyl)-3-hydroxybenzo[h]quinolin-4(1H)-one] |  |  |  |  | 93.3 | 3.6 | >53.6 | 334 | > 5000 |  | 
O=c1c(O)c(-c2ccccc2)[nH]c2c1ccc1ccccc12 [Compound 3a, 3-Hydroxy-2-phenylbenzo[h]quinolin-4(1H)-one] |  |  |  |  | 86.7 | 10.4 | >57.7 | 898 | > 5000 |  | 
O=c1c(O)c(-c2ccccc2F)[nH]c2c1ccc1ccccc12 [Compound 3b, 2-(2-Fluorophenyl)-3-hydroxybenzo[h]quinolin-4(1H)-one] |  |  |  |  | 85.9 | 20.8 | >58.2 | 1780 | > 5000 |  | 
O=C1CC(c2ccccc2)Nc2c1ccc1ccccc21 (stereo not drawn) [Compound 1a, 2-Phenyl-2,3-dihydrobenzo[h]quinolin-4(1H)-one] |  |  |  |  | 131 | 3.1 | 7.3 | 405 | 953 |  | 
O=c1c(O)c(-c2ccc(O)cc2)[nH]c2c1ccc1ccccc12 [Compound 3c, 3-Hydroxy-2-(4-hydroxyphenyl)benzo[h]quinolin-4(1H)-one] |  |  |  |  | 142 | 3.7 | >35.3 | 525 | > 5000 |  | 
2-Phenylbenzo[h]quinolin-4-ol [Compound 4a] |  | 7.6 |  |  |  | 2.4 | 19.3 |  |  | 18.5 | 147
O=C1CC(c2ccccc2F)Nc2c1ccc1ccccc21 (stereo not drawn) [Compound 1c, 2-(2-Fluorophenyl)-2,3-dihydrobenzo[h]quinolin-4(1H)-one] |  |  |  |  | 139 | 4.1 | 7.9 | 578 | 1100 |  | 
COc1cc([C@@H]2Nc3c(ccc4ccccc34)C(=O)[C@@H]2O)cc(OC)c1OC [Compound 2b, (2S,3R) 3-Hydroxy-2-(3,4,5-trimethoxyphenyl)-2,3-dihydrobenzo[h]quinolin-4(1H)-one] |  |  |  |  | 303 | 3.8 | >16.5 | 1160 | > 5000 |  | 
O=c1cc(-c2ccccc2)[nH]c2c1ccc1ccccc12 [Compound 3e, 2-Phenylbenzo[h]quinolin-4(1H)-one] |  |  |  |  | 17.3 | 6.0 | 27.9 | 103 | 483 |  | 
O=C1c2ccc3ccccc3c2N[C@@H](c2ccccc2)[C@H]1O [Compound 2a, (2S,3R) 3-Hydroxy-2-phenyl-2,3-dihydrobenzo[h]quinolin-4(1H)-one] |  |  |  |  | 260 | 2.3 | 5.4 | 588 | 1410 |  | 

Continued, values first:

IC50 values (nM) 1B1 ([1]; EROD assay, 20 fmol CYP1B1, 150 nM 7-ER, 37 °C, 35 min) | IC50 [1, 4] [nM] | IC50 at 15 min ([2]; human, recombinant human CYP1A1 with P450 reductase (Supersomes), pH 7.4, probe 7-ethoxyresorufin (7-ER), 150 nM) [nM] | IC50 at 50 min ([3]; human, recombinant human CYP1A2 with P450 reductase (Supersomes), pH 7.4, probe 7-ethoxyresorufin (7-ER), 150 nM) [nM] | IC50 [1] [nM] | IC50 ratio 1A1/1B1 [1] | IC50 ratio 1A2/1B1 [1] | IC50 [2] [nM] | IC50 [3] [nM] | IC50 ([2]; read-out: IC50 values (nM) 1A1, EROD assay, 10 fmol CYP1A1, 150 nM 7-ER, 37 °C, 15 min) [nM] | IC50 ([3]; read-out: IC50 values (nM) 1A2, EROD assay, 60 fmol CYP1A2, 150 nM 7-ER, 37 °C, 50 min) [nM] | Molecule
 |  |  |  | 164 | 4.9 | >30.5 | 809 | > 5000 |  |  | COc1cc(-c2cc(=O)c3cc(OC)c4cccc(OC)c4c3[nH]2)cc(OC)c1OC [Compound 5j, 6,10-Dimethoxy-2-(3,4,5-trimethoxyphenyl)benzo[h]quinolin-4(1H)-one]
 |  |  |  |  | 2.7 | 540.3 |  | 2110 |  |  | COc1cc2c(=O)cc(-c3ccc(F)cc3)[nH]c2c2c(OC)cccc12 [Compound 5g, 2-(4-Fluorophenyl)-6,10-dimethoxybenzo[h]quinolin-4(1H)-one]
 |  |  |  |  | 15.8 | >1219.5 |  | > 5000 |  |  | COc1ccc(-c2cc(=O)c3cc(OC)c4cccc(OC)c4c3[nH]2)cc1 [Compound 5h, 6,10-Dimethoxy-2-(4-methoxyphenyl)benzo[h]quinolin-4(1H)-one]
 |  |  |  | 27.6 | 1.1 | 3.1 | 29.4 | 84.5 |  |  | COc1cc2c(=O)cc(-c3cccc(Cl)c3)[nH]c2c2c(OC)cccc12 [Compound 5d, 2-(3-Chlorophenyl)-6,10-dimethoxybenzo[h]quinolin-4(1H)-one]
 |  |  |  | 7.1 | 5.0 | 26.8 | 35.8 | 190 |  |  | COc1cccc(-c2cc(=O)c3cc(OC)c4cccc(OC)c4c3[nH]2)c1 [Compound 5f, 6,10-Dimethoxy-2-(3-methoxyphenyl)benzo[h]quinolin-4(1H)-one]
 |  |  |  | 7.8 | 5.0 | 42.4 | 39.3 | 331 |  |  | COc1cc2c(=O)cc(-c3cccc(F)c3)[nH]c2c2c(OC)cccc12 [Compound 5c, 2-(3-Fluorophenyl)-6,10-dimethoxybenzo[h]quinolin-4(1H)-one]
 |  |  |  | 27.9 | 0.9 | 6.2 | 26.4 | 174 |  |  | COc1cc2c(=O)cc(-c3ccccc3F)[nH]c2c2c(OC)cccc12 [Compound 5b, 2-(2-Fluorophenyl)-6,10-dimethoxybenzo[h]quinolin-4(1H)-one]
 |  |  |  | 34.4 | 8.7 | 38.9 | 300 | 1340 |  |  | COc1cc2c(=O)cc(-c3ccc(C(F)(F)F)cc3)[nH]c2c2c(OC)cccc12 [Compound 5i, 6,10-Dimethoxy-2-(4-(trifluoromethyl)phenyl)benzo[h]quinolin-4(1H)-one]
 |  |  |  | 16.6 | 0.8 | 8.9 | 12.6 | 148 |  |  | COc1cc2c(=O)cc(-c3ccccc3)[nH]c2c2c(OC)cccc12 [Compound 5a, 6,10-Dimethoxy-2-phenylbenzo[h]quinolin-4(1H)-one]
